Published values of several laboratories.
Protocols differ between the studies behind these lines.
Target: G protein-coupled receptor kinase 5 (GRK5, Homo sapiens, UniProt P34947)

test	conditions	quantity	result	Structure (SMILES)
enzyme activity, inhibitor	1 µM	inhibition	-2%	COc1cc2ncnc(Nc3ccc(Oc4ccccc4)cc3C)c2cc1OC
enzyme activity, inhibitor	10 µM	remaining activity	114%	CCCOc1ccc(OC)c(F)c1C(=O)c1ccc(C(=O)N[C@@H]2CNC[C@H]2NC(=O)c2ccc3[nH]ncc3c2)cc1
enzyme activity, inhibitor	1 µM	remaining activity	95.1%	CC(C)(O)[C@H]1CC[C@H](Nc2ccc3ncc(-c4cccc(C(F)(F)F)c4)n3n2)CC1
enzyme activity, inhibitor	5 µM	remaining activity	98%	O=C(Nc1cnn(-c2csc(C(=O)NC3COC3)c2)c1)Nc1ccccc1Cl
cell-free assay	0.5 µM	remaining signal	103%	N#CCCc1ccc2c(c1)-c1[nH]c3ccc([N+](=O)[O-])cc3c1CC(=O)N2
enzyme activity, inhibitor, radiometric	1 µM	remaining activity	84%	CC(C)(C)c1nc2c(s1)c1nc(N)ncc1c1ccc(NS(=O)(=O)c3c(F)cccc3F)c(F)c12
enzyme activity, inhibitor	10 µM	inhibition	-10%	Cc1ccc(Nc2nccc(N(C)c3ccc4c(C)n(C)nc4c3)n2)cc1S(N)(=O)=O
enzyme activity, inhibitor	1 µM	remaining activity	99%	COc1cc(Cl)c(C(=O)N[C@@H](CN[C@H]2CC[C@@H](N)CC2)Cc2ccc(C#N)cc2)cc1-c1ccc(CN[C@H](C)c2ccc(C)cc2)o1
enzyme activity, inhibitor	0.3 µM	inhibition	7%	CNC(=O)c1cc(Oc2ccc(NC(=O)Nc3ccc(Cl)c(C(F)(F)F)c3)cc2)ccn1
enzyme activity, inhibitor	1 µM	inhibition	< 10%	CCCS(=O)(=O)Nc1ccc(F)c(C(=O)c2c[nH]c3ncc(-c4ccc(Cl)cc4)cc23)c1F
enzyme activity, inhibitor	0.1 µM	activity vs control	112%	Cc1cc(NC(=O)c2cccc3cc(-c4cccc5[nH]nc(N)c45)ccc23)ccc1F
enzyme activity, inhibitor	1 µM	inhibition	0%	COc1cc2ncnc(Nc3ccc(Oc4ccccc4)c(C)c3C)c2cc1OC
cell-free assay	10 µM	remaining signal	99%	Cc1ccc(NC(=O)c2ccc(C)c(C(F)(F)F)c2)cc1C#Cc1nn(C2CCC(O)CC2)c2ncnc(N)c12 (centres unmarked)
enzyme activity, inhibitor, radiometric	1 µM	remaining activity	85%	CC(C)(C)c1nc(-c2cccc(NS(=O)(=O)c3c(F)cccc3F)c2F)c(-c2ccnc(N)n2)s1
enzyme activity, inhibitor	10 µM	remaining activity	103%	CCN(CC)c1ccc(C2=NNC(=O)CC2C)cc1[N+](=O)[O-] (centres unmarked)
enzyme activity, inhibitor	1 µM	activity vs control	111%	Cc1ccc(C(=O)NCc2ccsc2)cc1C#Cc1cn(C(C)C)c2ncnc(N)c12
enzyme activity, inhibitor, radiometric	1 µM	remaining activity	96%	Cc1cnc(NC2CCOCC2)nc1-n1cnc(C(=O)NC(CN)c2cc(F)cc(Cl)c2)c1 (centres unmarked)
cell-free assay	0.5 µM	remaining signal	101%	O=C1NC(=O)c2cc(Nc3ccc(F)cc3)c(Nc3ccc(F)cc3)cc21
enzyme activity, inhibitor	10 µM	remaining activity	113%	Cc1sc(C(=O)NC2COC2)cc1-n1cc(NC(=O)Nc2c(F)cccc2Cl)cn1
enzyme activity, inhibitor	1 µM	inhibition	3%	CN1CC(Oc2cnc(C#N)cc2-c2ccn3nc(NC(=O)C4CC4)cc3c2)C1
